16 molecules from ChEMBL document CHEMBL1158400, “Synthesis of 2-styrylchromones as a novel class of antiproliferative agents targeting carcinoma cells” (Eur J Med Chem, 2009) can be followed below.

Calls of active or inactive are those of the source. No cut-off for these calls is given here. Bounds are passed on as bounds.

The test system of test [1] is A549. The test can be described thus: Antiproliferative activity against human A549 cells after 12 hrs by MTT assay. It counts as functional, cell-based. The conditions noted are these: A549, 12 h. The method in brief:
(§1)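 MTT assay. Cells grown as monolayers in DMEM with 10% FBS, 2 mM glutamine and penicillin/streptomycin at 37 °C, 5% CO2. Seeded at 1×10^4 cells/well and held 12 h before serial compound dilutions were added. Final DMSO was under 1% (v/v). MTT (2 mg/ml) was present for the last 1.5 h; the formazan was dissolved in DMSO and read at 570 nm. IC50 interpolated from dose-response curves; mean ± sem of four to six experiments.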
On the technique in general: Formazan colour is commonly taken as a measure of viable cells.

The nature of test [2]: Antiproliferative activity against human BT-483 cells after 12 hrs by MTT assay. It is filed as functional, cell-based. The conditions noted are these: BT-483, 12 h. The method in brief: as §1
Test [3] can be described thus: Antiproliferative activity against human SKHep cells after 12 hrs by MTT assay. It is filed as functional, cell-based. An outline of the steps:
as §1

Test [4] relates to HeLa. Put plainly: Antiproliferative activity against human HeLa cells after 12 hrs by MTT assay. It is filed as functional, cell-based. An outline of the steps:
as §1

Test [5] relates to PC-3. Put plainly: Antiproliferative activity against human PC3 cells after 12 hrs by MTT assay. It counts as functional, cell-based. The conditions noted are these: PC-3, 12 h. The method in brief:
as §1

For test [6], the system named is HeLa. The test can be described thus: Antiproliferative activity against human HeLa cells assessed as DNA fragmentation at 5 uM after 24 hrs using […] DAPI staining by fluorescence microscopy. It counts as functional, cell-based. An outline of the steps:
(§2)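 HeLa cells grown on cover glasses were treated 24 h with 5 or 10 μM compound, with untreated and 0.5% DMSO controls. They were fixed in 4% paraformaldehyde, glycine-washed and permeabilized with 2% FBS/0.4% Triton X-100. Nuclei were stained with DAPI (0.1 μg/ml) for 5 min in the dark, and DNA fragmentation was examined by fluorescence microscopy.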

Test [7] relates to HeLa. The test can be described thus: Antiproliferative activity against human HeLa cells at 3 uM after 30 hrs by MTT assay. It is filed as functional. An outline of the steps:
(§3)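 HeLa cells at 10^4 cells/well were given the compound at 1.0, 3.0 or 10 μM, alongside an untreated control and a 0.1% DMSO control. Proliferation was followed by MTT at several time points over a 30 h period.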

Test [8] concerns HeLa. Put plainly: Cell cycle arrest in human HeLa cells assessed as accumulation at sub-G1 phase after 24 hrs using propidium iodide staining by FACS analysis. It is filed as functional, cell-based. An outline of the steps: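 HeLa cells were treated 24 h with compound at 5 or 20 μM, with a 0.5% DMSO control and untreated blank. Cells were harvested, rinsed in PBS and fixed in 80% ethanol at −20 °C. They were stained with propidium iodide and analysed by flow cytometry. The sub-diploid (apoptotic) population is expressed as a percentage of all cells.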

The test system of test [9] is HeLa. The test can be described thus: Antiproliferative activity against human HeLa cells assessed as morphological changes at 10 uM after 24 hrs using DAPI staining by fluorescence microscopy. It counts as functional, cell-based. An outline of the steps:
(§4)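 HeLa cells were exposed 24 h to 5, 10 or 20 μM compound, with untreated and DMSO controls. Morphology (cell rounding, detachment from substratum) was examined.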

In test [10] the test system is HeLa. Put plainly: Antiproliferative activity against human HeLa cells assessed as morphological changes at 5 uM after 24 hrs using DAPI staining by fluorescence microscopy. It counts as functional, cell-based. An outline of the steps: as §4
Test [11] relates to HeLa. The test can be described thus: Antiproliferative activity against human HeLa cells assessed as morphological changes at 20 uM after 24 hrs using DAPI staining by fluorescence microscopy. It is filed as functional, cell-based. An outline of the steps:
as §4

In test [12] the test system is HeLa. Put plainly: Antiproliferative activity against human HeLa cells at 10 uM after 30 hrs by MTT assay. It counts as functional. An outline of the steps: as §3
The subject of test [13] is HeLa. The test can be described thus: Antiproliferative activity against human HeLa cells assessed as DNA fragmentation at 10 uM after 24 hrs using […] DAPI staining by fluorescence microscopy. It counts as functional, cell-based. The method in brief: as §2
Test [14] concerns HeLa. Put plainly: Cell cycle arrest in human HeLa cells assessed as accumulation at G1 phase at 20 uM after 24 hrs using propidium iodide staining by FACS analysis. It is filed as functional, cell-based.

For the molecule `COc1ccc(/C=C/c2cc(=O)c3c(OC)cc(OC)cc3o2)cc1`, the IC50 in test [1] is greater than 40 µM; in test [2] (read-out: IC50), 29.6 µM; in test [2] (read-out: pIC50 (converted)), 29.5 µM; in test [3], greater than 40 µM; in test [4] it was 17.8 µM; in test [5], greater than 40 µM.

`COc1cc(/C=C/c2cc(=O)c3c(OC)cc(OC)cc3o2)cc(OC)c1`: the IC50 in test [1] was 15.6 µM; in [2] (read-out: IC50) it was 16.6 µM; in test [2] (read-out: pIC50 (converted)), 16.6 µM; in [3], 23.7 µM; in [4] it was 16.7 µM; in [5], greater than 40 µM.

As to `COc1cc(OC)c2c(=O)cc(/C=C/c3ccc4c(c3)OCO4)oc2c1`, the IC50 was greater than 40 µM in test [1]; 29.3 µM in test [2] (read-out: IC50); 29.5 µM in test [2] (read-out: pIC50 (converted)); 23.7 µM in test [3]; 16.4 µM in test [4]; greater than 40 µM in [5].

For the molecule `COc1ccc2c(=O)cc(/C=C/c3ccc(OC(F)(F)F)cc3)oc2c1OC`, the result in [6] was inactive. Besides, the results for the Activity in test [7], in test [8] and in [12] were 15%, “Dose-dependent effect” and 60%, respectively. Besides, the outcome in test [9], in test [10], in test [11] and in [13] was Active. For the same molecule, the IC50 was greater than 40 µM in test [1]; 30.9 µM in test [2] (read-out: IC50); 30.9 µM in test [2] (read-out: pIC50 (converted)); 12.4 µM in [3]; 4.9 µM in [4]; greater than 40 µM in test [5].

As to `COc1ccc2oc(/C=C/c3ccc(OC(F)(F)F)cc3)cc(=O)c2c1`, the IC50 in test [1] was greater than 40 µM; in test [2] (read-out: IC50), greater than 40 µM; in test [3], greater than 40 µM; in [4] it was 9 µM; in test [5] it was greater than 40 µM.

In the case of `COc1cc(OC)c2c(=O)cc(/C=C/c3ccc(Br)cc3)oc2c1`, the IC50 was greater than 40 µM in [1]; greater than 40 µM in test [2] (read-out: IC50); 60.3 µM in test [2] (read-out: pIC50 (converted)); greater than 40 µM in [3]; greater than 40 µM in [4]; greater than 40 µM in [5].

`COc1cc(OC)c2c(=O)cc(/C=C/c3ccncc3)oc2c1`: the IC50 in [1] was greater than 40 µM; in [2] (read-out: IC50), 25.2 µM; in test [2] (read-out: pIC50 (converted)), 25.1 µM; in test [3], greater than 40 µM; in test [4] it was 18.8 µM; in test [5], greater than 40 µM.

Take `COc1cc(OC)c2c(=O)cc(/C=C/c3ccccc3)oc2c1`: the IC50 is 21.5 µM in test [1]; greater than 40 µM in test [2] (read-out: IC50); 26 µM in [3]; 10.1 µM in [4]; greater than 40 µM in [5]. Further, in [14], the result was Active.

For `COc1cc(OC)c2c(=O)cc(/C=C/c3ccc(C(F)(F)F)cc3)oc2c1`, the IC50 in [1] was greater than 40 µM; in test [2] (read-out: IC50), greater than 40 µM; in test [2] (read-out: pIC50 (converted)), 60.3 µM; in test [3], 20.6 µM; in test [4] it was 19 µM; in [5] it was greater than 40 µM. The outcome in test [14] was Active.

On to `COc1cc(OC)c2c(=O)cc(/C=C/c3ccc(OCC4CC4)cc3)oc2c1`, for which the IC50 in test [1] is 20.9 µM; in [2] (read-out: IC50), 16.6 µM; in test [2] (read-out: pIC50 (converted)), 16.6 µM; in [3], 22.1 µM; in test [4] it was 10.9 µM; in [5] it was greater than 40 µM.

As for `COc1cc(OC)c2c(=O)cc(/C=C/c3ccc(Cl)cc3)oc2c1`, the IC50 in [1] was greater than 40 µM; in test [2] (read-out: IC50) it was 26.1 µM; in test [2] (read-out: pIC50 (converted)), 26.3 µM; in test [3], 26.9 µM; in test [4], 14.2 µM; in test [5] it was greater than 40 µM.

For `COc1ccc2c(=O)cc(/C=C/c3ccc(OC(F)(F)F)cc3)oc2c1`, the IC50 in test [1] is greater than 40 µM; in test [2] (read-out: IC50) it was 20.1 µM; in test [2] (read-out: pIC50 (converted)), 20 µM; in test [3], greater than 40 µM; in test [4] it was 9.9 µM; in test [5], greater than 40 µM.

Regarding `COc1cc(OC)c2c(=O)cc(/C=C/c3ccc(OC(F)(F)F)cc3)oc2c1`, the IC50 was 24.2 µM in test [1]; 26.6 µM in [2] (read-out: IC50); 26.3 µM in test [2] (read-out: pIC50 (converted)); 12.5 µM in test [3]; greater than 40 µM in test [4]; greater than 40 µM in test [5].

For the molecule `COc1cccc2oc(/C=C/c3ccc(OC(F)(F)F)cc3)cc(=O)c12`, the IC50 in test [1] was greater than 40 µM; in test [2] (read-out: IC50), 18.2 µM; in test [2] (read-out: pIC50 (converted)), 18.2 µM; in test [3], 21 µM; in [4], 9.1 µM; in test [5], greater than 40 µM.

Regarding `COc1cc(OC)c2c(=O)cc(/C=C/c3ccc([N+](=O)[O-])cc3)oc2c1`, the IC50 in test [1] is 19.7 µM; in test [2] (read-out: IC50), 25.5 µM; in [2] (read-out: pIC50 (converted)) it was 25.5 µM; in test [3], 22 µM; in test [4], 9.6 µM; in test [5], greater than 40 µM.

Consider `COc1cc(OC)c2c(=O)cc(/C=C/c3ccc(F)cc3)oc2c1`, for which the IC50 in test [1] was 18.6 µM; in [2] (read-out: IC50) it was 19.9 µM; in [2] (read-out: pIC50 (converted)), 20 µM; in [3], 29.2 µM; in [4] it was 14.2 µM; in test [5] it was greater than 40 µM.
